# Results as given in ChEMBL document CHEMBL1938287, “Design and synthesis of inhaled p38 inhibitors for the treatment of chronic obstructive pulmonary disease” (J Med Chem, 2011).
# Assays:
# [1] = Metabolic stability in human liver microsomes; format: ADME, Microsome; conditions: read-out: Stability
# [2] = Metabolic stability in human liver microsomes assessed as phase II glucuronidation in the presence of uridine diphosphate glucuronic acid and absence of NADPH; format: ADME, Microsome; conditions: read-out: Stability
# Procedure, shortened: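 Human liver microsomes incubated with the cofactor UDPGA and without NADPH, to assess phase II glucuronidation.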
# [3] = Oral bioavailability in rat at 3 mg/kg; format: ADME, organism-based; conditions: in vivo
# Procedure, shortened: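 Oral pharmacokinetics in rats from a 3 mg/kg dose.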
# Rattus norvegicus = species on record: Rattus norvegicus; experiment: Unbound clearance in rat; format: ADME, organism-based; conditions: in vivo
# [4] = Intrinsic clearance in rat liver microsomes; format: ADME, Microsome; conditions: read-out: CLH
# [5] = Clearance in rat at 1 mg/kg, iv; format: ADME, organism-based; design: dose 1 mg/kg, route intravenous; conditions: in vivo
# Procedure, shortened: (§1)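 Intravenous pharmacokinetics in rats from a 1 mg/kg dose; blood sampled.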
# [6] = Half life in rat at 1 mg/kg, iv; format: ADME, organism-based; design: dose 1 mg/kg, route intravenous; conditions: in vivo; procedure, shortened: as §1
# [7] = Volume of distribution at steady state in rat at 1 mg/kg, iv; format: ADME, organism-based; design: dose 1 mg/kg, route intravenous; conditions: in vivo, read-out: Vdss
# [8] = Solubility in simulated lung fluid; format: physicochemical
# [9] = Dissociation constant, pKa of the compound; format: physicochemical
# [10] = Oral bioavailability in rat at 0.5 mg/kg; format: ADME, organism-based; conditions: in vivo
# Procedure, shortened: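 Oral pharmacokinetics in rats from a 0.5 mg/kg dose; blood sampled.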
# [11] = Clearance in dog at 0.5 mg/kg, iv; format: ADME, organism-based, Canis lupus familiaris; design: dose 0.5 mg/kg, route intravenous; conditions: in vivo
# Procedure, shortened: (§2)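 Intravenous pharmacokinetics in dogs from a 0.5 mg/kg dose; blood sampled.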
# [12] = Volume of distribution at steady state in dog at 0.5 mg/kg, iv; format: ADME, organism-based, Canis lupus familiaris; design: dose 0.5 mg/kg, route intravenous; conditions: in vivo, read-out: Vdss
# [13] = Aqueous solubility of the compound; format: physicochemical
# [14] = Lipophilicity, log D of the compound; format: physicochemical; conditions: octanol/water
# Liver microsomes [15] = experiment: Drug metabolism in human liver microsomes; format: ADME, Microsome
# Canis familiaris = species on record: Canis familiaris; experiment: Unbound clearance in dog; format: ADME, organism-based, Canis lupus familiaris; conditions: in vivo
# Liver microsomes [16] = experiment: Drug metabolism in rat liver microsomes; format: ADME, Microsome
# [17] = Half life in dog at 0.5 mg/kg, iv; format: ADME, organism-based, Canis lupus familiaris; design: dose 0.5 mg/kg, route intravenous; conditions: in vivo; procedure, shortened: as §2
# [18] = Drug metabolism in dog liver microsomes; format: ADME, Canis lupus familiaris, Microsome
Compound,microsomal CLint [1] [µL/min/mg],microsomal CLint [2] [µL/min/mg],also measured
Cc1ccc(-n2nc(C(C)(C)C)cc2NC(=O)NCc2ccccc2Sc2ccc3nnc(-c4ccccc4O)n3c2)cc1,279,,
Cc1cccc(-n2nc(C(C)(C)C)cc2NC(=O)NCc2ccccc2Sc2ccc3nnc(-c4cccc(Cl)c4O)n3c2)c1,126,41,
CSCC(C)(C)c1cc(NC(=O)NCc2ccccc2Sc2ccc3nnc(-c4ccccc4O)n3c2)n(-c2ccccc2)n1,> 440,27,
Cc1ccc(-n2nc(C(C)(C)C)cc2NC(=O)NCc2ccccc2Sc2ccc3nnc(-c4cc(O)ccc4Cl)n3c2)cc1,> 440,43,
Cc1ccc(-n2nc(C(C)(C)C)cc2NC(=O)NCc2ccccc2Sc2ccc3nnc(-c4ccc(O)cc4Cl)n3c2)cc1,132,,
CC(C)(C)c1cc(NC(=O)NCc2ccccc2Sc2ccc3nnc(-c4ccccc4O)n3c2)n(-c2cccc(OCCO)c2)n1,> 287,8,solubility [8]: 1 µg/mL
CC(C)(C)c1cc(NC(=O)NCc2ccccc2Sc2ccc3nnc(-c4ccccc4OCCO)n3c2)n(-c2cccc(O)c2)n1,> 320,,
CC(C)(C)c1cc(NC(=O)NCc2ccccc2Sc2ccc3nnc(-c4cc(O)ccc4Cl)n3c2)n(-c2cccc(OCCO)c2)n1,> 285,53,
CSCC(C)(C)c1cc(NC(=O)NCc2ccccc2Sc2ccc3nnc(-c4cc(O)ccc4Cl)n3c2)n(-c2cccc(OCCO)c2)n1,> 216,47,
CC(C)(C)c1cc(NC(=O)NCc2ccccc2Sc2ccc3nnc(-c4ccccc4OCCO)n3c2)n(-c2ccc(O)c(Cl)c2)n1,202,130,
CC(C)(C)c1cc(NC(=O)NCc2ccccc2Sc2ccc3nnc(-c4ccccc4OCCO)n3c2)n(-c2ccc(Cl)c(O)c2)n1,232,70,
CSCC(C)(C)c1cc(NC(=O)NCc2ccccc2Sc2ccc3nnc(-c4ccccc4OCCO)n3c2)n(-c2ccc(O)c(Cl)c2)n1,> 440,310,
CC(C)(C)c1cc(NC(=O)NCc2ccccc2Sc2ccc3nnc(-c4ccccc4OCCO)n3c2)n(-c2ccc(O)c(F)c2)n1,> 440,,
CSCC(C)(C)c1cc(NC(=O)NCc2ccccc2Sc2ccc3nnc(-c4ccccc4SCCO)n3c2)n(-c2ccc(O)c(Cl)c2)n1,,264,
C[C@@H]1C[C@H]2[C@@H]3C[C@H](F)C4=CC(=O)C=C[C@]4(C)[C@@]3(F)[C@@H](O)C[C@]2(C)[C@@]1(O)C(=O)SCF [FLUTICASONE],,,solubility [8]: 0.5 µg/mL
CC(C)(C)c1cc(NC(=O)NCc2ccccc2Sc2ccc3nnc(-c4ccccc4SCCO)n3c2)n(-c2ccc(O)c(Cl)c2)n1 [PF-03715455],> 347,205,pKa [9]: 7.45; bioavailability [10]: < 5%; clearance [11]: 13.1 mL/min/kg; Vd [12]: 0.06 L/kg; CL free (Rattus norvegicus): 33000 mL/min/kg; solubility [13]: < 100 µg/mL; logD [14]: > 4.1; clearance [5]: 33.8 mL/min/kg; half-life [6]: 1 h; Vd [7]: 0.19 L/kg; Drug metabolism (Liver microsomes [15]): Active; CL free (Canis familiaris): 15000 mL/min/kg; Drug metabolism (Liver microsomes [16]): Active; half-life [17]: 0.5 h; Drug metabolism [18]: Active

# Second part, led by results:
microsomal CLint [1] [µL/min/mg],microsomal CLint [2] [µL/min/mg],Compound,also measured
> 320,,CC(C)c1nnc2ccc(Sc3ccccc3CNC(=O)Nc3cc(C(C)(C)C)nn3-c3ccccc3)cn12,
> 320,1.7,CSC(C)(C)c1cc(NC(=O)NCc2ccccc2Sc2ccc3nnc(C(C)C)n3c2)n(-c2ccccc2)n1,
385,,CC(C)c1nnc2ccc(Sc3ccccc3CNC(=O)Nc3cc(C(C)(C)C)nn3-c3cccc(O)c3)cn12,
196,,CC(C)c1nnc2ccc(Sc3ccccc3CNC(=O)Nc3cc(C(C)(C)C)nn3-c3ccc(O)cc3)cn12,
> 440,2,CSC(C)(C)c1cc(NC(=O)NCc2ccccc2Sc2ccc3nnc(C(C)C)n3c2)n(-c2cccc(O)c2)n1,bioavailability [3]: < 5%; CL free (Rattus norvegicus): > 9600 mL/min/kg; microsomal CLint [4]: 200 µL/min/mg; clearance [5]: 77 mL/min/kg; half-life [6]: 1 h; Vd [7]: 0.9 L/kg
> 287,155,CC(C)c1nnc2ccc(Sc3ccccc3CNC(=O)Nc3cc(C(C)(C)C)nn3-c3ccc(O)c(Cl)c3)cn12,
303,66,CC(C)c1nnc2ccc(Sc3ccccc3CNC(=O)Nc3cc(C(C)(C)C)nn3-c3ccc(Cl)c(O)c3)cn12,
304,11,CSc1ccccc1-c1nnc2ccc(Sc3ccccc3CNC(=O)Nc3cc(C(C)(C)C)nn3-c3cccc(O)c3)cn12,
> 440,4,CC(C)(C)c1cc(NC(=O)NCc2ccccc2Sc2ccc3nnc(-c4ccccc4SCCO)n3c2)n(-c2cccc(O)c2)n1,
